Legend:
[1] = molecular target: Histone deacetylase 1 (Homo sapiens, UniProt Q13547); assay: Inhibition of HDAC1 using Fluor de Lys as substrate by fluorescence analysis
[2] = tested on: HCT-116; assay: Growth inhibition of human HCT116 cells after 2 days by MTT assay; type: functional; details: HCT-116, 48 h; for CC50: read-out: LC50 (the source's name)
[3] = Antitumor activity against mouse EAC cells allografted in Swiss albino mouse assessed as decrease in tumor weight at 0.2 mmol/kg, ip administered from day 1 to day 7 every 24 hrs; type: functional; details: Ehrlich
Method in brief: (§1)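 EAC cells kept by intraperitoneal passage in Swiss albino mice (18-20 g, 10 weeks) every 10 days; 9-day-old cells in isotonic saline adjusted to 10×10^6 cells/mL, 0.1 mL per 10 g injected ip on day 0. Seven daily ip doses in PBS pH 7.2 (0.1 mL/10 g), days 1-7; vehicle control. Day 8 sacrifice after 6 h fast.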

[4] = tested on: U-251; assay: Growth inhibition of human U251 cells after 2 days by MTT assay; type: functional; details: U-251, 48 h
[5] = Antitumor activity against mouse EAC cells allografted in Swiss albino mouse assessed as decrease in tumor cell at 0.2 mmol/kg, ip administered from day 1 to day 7 every 24 hrs; type: functional; details: Ehrlich; method in brief: as §1
[6] = molecular target: T1, NAD-dependent protein deacetylase sirtuin-1 (Homo sapiens, UniProt Q96EB6); assay: Inhibition of SIRT1
T1 sequence (Q96EB6 whole entry): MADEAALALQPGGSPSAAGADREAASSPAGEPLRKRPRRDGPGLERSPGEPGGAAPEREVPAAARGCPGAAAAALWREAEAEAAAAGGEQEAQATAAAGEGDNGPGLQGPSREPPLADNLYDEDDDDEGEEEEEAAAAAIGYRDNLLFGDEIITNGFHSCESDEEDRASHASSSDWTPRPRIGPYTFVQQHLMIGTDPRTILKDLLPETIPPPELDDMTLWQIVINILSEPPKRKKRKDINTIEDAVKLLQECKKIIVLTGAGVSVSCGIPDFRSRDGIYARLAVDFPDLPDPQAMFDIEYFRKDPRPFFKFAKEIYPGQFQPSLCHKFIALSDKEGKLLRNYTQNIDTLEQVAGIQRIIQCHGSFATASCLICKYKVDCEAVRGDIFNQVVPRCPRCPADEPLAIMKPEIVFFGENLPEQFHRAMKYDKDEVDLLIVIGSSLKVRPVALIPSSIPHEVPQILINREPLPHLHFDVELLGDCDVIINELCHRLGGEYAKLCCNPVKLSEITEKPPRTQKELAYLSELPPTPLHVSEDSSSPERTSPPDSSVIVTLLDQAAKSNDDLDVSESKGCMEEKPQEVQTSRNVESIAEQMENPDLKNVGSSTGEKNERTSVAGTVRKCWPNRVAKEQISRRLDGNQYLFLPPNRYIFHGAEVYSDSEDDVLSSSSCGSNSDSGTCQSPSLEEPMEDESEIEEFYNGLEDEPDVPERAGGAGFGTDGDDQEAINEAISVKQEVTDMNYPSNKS

[7] = Antitumor activity against mouse EAC cells allografted in Swiss albino mouse assessed as decrease in tumor cell at 1 mg/kg, ip administered from day 1 to day 7 every 24 hrs; type: functional; details: Ehrlich, route intraperitoneal; method in brief: as §1
[8] = Antitumor activity against mouse EAC cells allografted in Swiss albino mouse assessed as decrease in tumor weight at 1 mg/kg, ip administered from day 1 to day 7 every 24 hrs; type: functional; details: Ehrlich, route intraperitoneal; method in brief: as §1

Chain of Histone deacetylase 1 (Q13547 whole entry): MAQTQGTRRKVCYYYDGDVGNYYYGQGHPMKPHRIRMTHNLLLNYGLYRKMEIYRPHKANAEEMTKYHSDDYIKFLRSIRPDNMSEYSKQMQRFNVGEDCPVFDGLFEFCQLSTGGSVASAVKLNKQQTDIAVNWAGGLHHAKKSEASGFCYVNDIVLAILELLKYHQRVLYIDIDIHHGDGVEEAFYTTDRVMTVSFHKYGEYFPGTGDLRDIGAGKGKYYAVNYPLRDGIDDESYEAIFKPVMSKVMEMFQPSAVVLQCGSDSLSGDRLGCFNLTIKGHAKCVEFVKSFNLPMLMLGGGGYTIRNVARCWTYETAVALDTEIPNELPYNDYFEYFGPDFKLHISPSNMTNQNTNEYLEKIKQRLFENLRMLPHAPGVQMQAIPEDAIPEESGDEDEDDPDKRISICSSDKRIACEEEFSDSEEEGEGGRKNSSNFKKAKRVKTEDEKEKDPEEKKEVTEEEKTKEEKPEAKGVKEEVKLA

SMILES	IC50 [1] [nM]	GI50 [2] [µM]	TGI [2] [µM]	CC50 [2] [µM]	inhibition in vivo at 200 µmol/kg [3] [%]	GI50 [4] [µM]	LC50 (concentration killing 50% of cells) [4] [µM]	TGI [4] [µM]	inhibition in vivo at 200 µmol/kg [5] [%]	IC50 [6] [µM]	inhibition in vivo at 1 mg/kg [7] [%]	inhibition in vivo at 1 mg/kg [8] [%]
Nc1ccccc1NC(=O)CCCNCC(=O)Nc1ccc(Br)cc1	1700	7.7	55.5	> 100	73.8	10.4	> 100	80	68.7	–	–	–
Nc1ccccc1NC(=O)CCCNCC(=O)Nc1ccccc1	9200	70.4	> 100	> 100	25	> 100	> 100	> 100	19.1	–	–	–
Nc1ccccc1NC(=O)CCCNCC(=O)Nc1ccccc1Cl	2900	21.8	> 100	> 100	21.4	28.6	> 100	> 100	12.7	–	–	–
Nc1ccccc1NC(=O)CCCNCC(=O)Nc1cccc(Cl)c1	1800	11.6	75	> 100	32.1	19.5	> 100	> 100	22.5	–	–	–
Nc1ccccc1NC(=O)CCCNCC(=O)Nc1ccc(Cl)cc1	1400	5.5	45	> 100	72.7	11.4	> 100	75	75	–	–	–
Nc1ccccc1NC(=O)CCCNCC(=O)Nc1ccccc1[N+](=O)[O-]	3100	2.8	32	> 100	41.3	32	> 100	> 100	10.5	–	–	–
Nc1ccccc1NC(=O)CCCNCC(=O)Nc1cccc([N+](=O)[O-])c1	2300	0.9	22.5	> 100	40.6	15	> 100	93.5	36	–	–	–
Nc1ccccc1NC(=O)CCCNCC(=O)Nc1ccc([N+](=O)[O-])cc1	900	0.6	8.5	> 100	78.5	9.4	> 100	66	76.5	–	–	–
COc1ccc(NC(=O)CNCCCC(=O)Nc2ccccc2N)cc1	3600	8.6	44	> 100	63.8	34	> 100	> 100	63.3	–	–	–
Cc1ccc(NC(=O)CNCCCC(=O)Nc2ccccc2N)cc1	7500	17.9	> 100	> 100	42.8	57	> 100	> 100	18.9	–	–	–
Nc1ccccc1NC(=O)CCCNCC(=O)Nc1cc(Cl)ccc1Cl	8900	31	78	> 100	50	44	> 100	> 100	50.9	–	–	–
Nc1ccccc1NC(=O)c1ccc(NCC(=O)Nc2ccccc2)cc1	7400	45.3	> 100	> 100	18.5	65	> 100	> 100	30.5	–	–	–
Nc1ccccc1NC(=O)c1ccc(NCC(=O)Nc2ccc(Br)cc2)cc1	1600	6.8	47.5	> 100	76.3	10.8	> 100	45	73.5	–	–	–
Nc1ccccc1NC(=O)c1ccc(NCC(=O)Nc2ccccc2Cl)cc1	2900	9.5	> 100	> 100	43.3	24.2	> 100	> 100	31.4	–	–	–
Nc1ccccc1NC(=O)c1ccc(NCC(=O)Nc2cccc(Cl)c2)cc1	2500	11.5	> 100	> 100	68.4	15.4	> 100	88	51.7	–	–	–
Nc1ccccc1NC(=O)c1ccc(NCC(=O)Nc2ccc(Cl)cc2)cc1	1000	4.2	62.5	> 100	79.4	9.4	> 100	62.5	73.3	–	–	–
Nc1ccccc1NC(=O)c1ccc(NCC(=O)Nc2ccccc2[N+](=O)[O-])cc1	2000	3.5	25	> 100	12.9	18	> 100	83	19.7	–	–	–
Nc1ccccc1NC(=O)c1ccc(NCC(=O)Nc2cccc([N+](=O)[O-])c2)cc1	1400	1.1	9	> 100	67.6	13.5	> 100	52	40.4	–	–	–
Nc1ccccc1NC(=O)c1ccc(NCC(=O)Nc2ccc([N+](=O)[O-])cc2)cc1	700	0.6	6.5	> 100	83.3	8.2	> 100	42.5	77.5	–	–	–
COc1ccc(NC(=O)CNc2ccc(C(=O)Nc3ccccc3N)cc2)cc1	3100	7.5	38	> 100	66.6	25.5	> 100	> 100	62.3	–	–	–
Cc1ccc(NC(=O)CNc2ccc(C(=O)Nc3ccccc3N)cc2)cc1	4500	12.6	> 100	> 100	43.3	84	> 100	> 100	25.2	–	–	–
Nc1ccccc1NC(=O)c1ccc(NCC(=O)Nc2cc(Cl)ccc2Cl)cc1	8600	7.9	66	> 100	58.3	38.6	> 100	> 100	56.2	–	–	–
Nc1ccccc1NC(=O)c1ccc(CNC(=O)OCc2cccnc2)cc1 [ENTINOSTAT]	–	0.6	> 100	> 100	–	6.5	–	40	–	> 100	–	–
CO[C@@]12[C@H](COC(N)=O)C3=C(C(=O)C(C)=C(N)C3=O)N1C[C@@H]1N[C@@H]12 [MITOMYCIN]	–	–	–	–	–	–	–	–	–	–	100	100
